# Test results from ChEMBL document CHEMBL3797186, “Single Residue Substitutions That Confer Voltage-Gated Sodium Ion Channel Subtype Selectivity in the NaV1.7 Inhibitory Peptide GpTx-1” (J Med Chem, 2016).
# Positions of bridges follow the written chain, without caps; N, C: chain ends. Residues, ends and D or L forms follow the SMILES beside them.
# Biological target: Sodium channel protein type 5 subunit alpha (Homo sapiens, UniProt Q14524)
# Test: Inhibition of human Nav1.5 expressed in HEK293 cells assessed as inward peak current by ion-works quattro patch clamp electrophysiology method
# Assay type: cell-based
# Method in brief: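 Stable HEK293 line expressing human NaV1.5, recorded by population patch clamp on the IonWorks Quattro.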
# Sequence of Sodium channel protein type 5 subunit alpha (Q14524 whole entry): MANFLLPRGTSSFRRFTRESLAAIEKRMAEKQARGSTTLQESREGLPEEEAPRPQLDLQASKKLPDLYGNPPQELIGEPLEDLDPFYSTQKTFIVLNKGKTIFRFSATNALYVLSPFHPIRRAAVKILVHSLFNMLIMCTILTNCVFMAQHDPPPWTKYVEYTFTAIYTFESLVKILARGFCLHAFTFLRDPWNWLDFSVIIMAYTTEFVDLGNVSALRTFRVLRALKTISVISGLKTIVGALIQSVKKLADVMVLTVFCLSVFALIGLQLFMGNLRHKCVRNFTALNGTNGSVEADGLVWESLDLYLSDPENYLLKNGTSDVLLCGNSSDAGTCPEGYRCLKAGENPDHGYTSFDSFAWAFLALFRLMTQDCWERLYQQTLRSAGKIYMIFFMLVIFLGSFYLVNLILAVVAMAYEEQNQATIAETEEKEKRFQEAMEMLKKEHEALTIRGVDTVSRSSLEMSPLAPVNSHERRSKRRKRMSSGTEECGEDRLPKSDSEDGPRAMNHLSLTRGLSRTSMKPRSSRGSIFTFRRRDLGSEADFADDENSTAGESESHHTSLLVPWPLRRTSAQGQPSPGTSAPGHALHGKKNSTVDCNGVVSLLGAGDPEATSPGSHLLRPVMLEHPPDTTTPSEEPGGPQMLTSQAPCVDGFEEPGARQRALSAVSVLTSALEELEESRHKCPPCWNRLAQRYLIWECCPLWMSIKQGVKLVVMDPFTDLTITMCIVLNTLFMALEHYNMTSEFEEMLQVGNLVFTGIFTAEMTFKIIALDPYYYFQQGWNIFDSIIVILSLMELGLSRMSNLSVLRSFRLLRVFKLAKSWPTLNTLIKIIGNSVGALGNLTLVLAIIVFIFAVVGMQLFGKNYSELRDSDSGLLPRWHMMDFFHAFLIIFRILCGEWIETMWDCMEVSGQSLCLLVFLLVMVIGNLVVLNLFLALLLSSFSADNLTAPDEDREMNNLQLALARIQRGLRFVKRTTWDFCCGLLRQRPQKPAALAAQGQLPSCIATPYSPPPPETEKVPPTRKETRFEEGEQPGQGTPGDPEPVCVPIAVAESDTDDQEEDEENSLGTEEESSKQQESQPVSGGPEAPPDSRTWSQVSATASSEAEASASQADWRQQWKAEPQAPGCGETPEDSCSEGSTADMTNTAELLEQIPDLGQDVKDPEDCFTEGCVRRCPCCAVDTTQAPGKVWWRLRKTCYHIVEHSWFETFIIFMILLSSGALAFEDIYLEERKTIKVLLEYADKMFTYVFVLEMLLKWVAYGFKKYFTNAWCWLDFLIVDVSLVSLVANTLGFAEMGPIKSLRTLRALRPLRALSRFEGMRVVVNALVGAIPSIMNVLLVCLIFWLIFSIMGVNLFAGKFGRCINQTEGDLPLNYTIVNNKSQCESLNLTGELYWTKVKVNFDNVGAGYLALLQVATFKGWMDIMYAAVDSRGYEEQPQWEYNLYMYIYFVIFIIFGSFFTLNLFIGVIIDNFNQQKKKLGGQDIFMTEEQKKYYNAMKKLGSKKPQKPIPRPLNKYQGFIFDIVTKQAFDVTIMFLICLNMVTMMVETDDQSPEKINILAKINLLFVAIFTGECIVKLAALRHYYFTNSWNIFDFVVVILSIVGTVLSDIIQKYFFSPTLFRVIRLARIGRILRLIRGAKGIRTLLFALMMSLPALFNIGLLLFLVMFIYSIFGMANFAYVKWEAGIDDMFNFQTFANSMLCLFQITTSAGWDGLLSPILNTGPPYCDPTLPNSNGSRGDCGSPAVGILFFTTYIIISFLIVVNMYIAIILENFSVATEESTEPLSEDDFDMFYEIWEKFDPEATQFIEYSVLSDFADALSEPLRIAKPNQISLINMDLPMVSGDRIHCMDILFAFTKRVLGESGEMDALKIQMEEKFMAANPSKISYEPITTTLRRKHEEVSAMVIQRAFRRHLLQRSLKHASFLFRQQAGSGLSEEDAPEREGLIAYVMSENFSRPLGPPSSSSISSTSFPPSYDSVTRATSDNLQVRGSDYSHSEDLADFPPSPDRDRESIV
row,SMILES,IC50 [µM]
1,"CSCC[C@@H]1NC(=O)[C@H](Cc2ccccc2)NC(=O)CNC(=O)[C@H](CC(C)C)NC(=O)[C@@H](NC(=O)[C@@H](N)CC(=O)O)CSSC[C@@H]2NC(=O)[C@@H]3CSSC[C@@H](C(=O)N[C@@H](CCCCN)C(=O)N[C@@H](Cc4ccc(O)cc4)C(=O)N[C@H](C(=O)N[C@@H](Cc4ccccc4)C(N)=O)C(C)C)NC(=O)[C@H](Cc4c[nH]c5ccccc45)NC(=O)[C@H](CCCCN)NC(=O)[C@H](Cc4cnc[nH]4)NC(=O)[C@H]([C@@H](C)O)NC(=O)[C@H](CCCNC(=N)N)NC(=O)[C@H](CO)NC(=O)[C@H](CSSC[C@H](NC(=O)[C@H](CCCCN)NC(=O)[C@H](CCCNC(=N)N)NC1=O)C(=O)N[C@@H](Cc1ccc(O)cc1)C(=O)N1CCC[C@H]1C(=O)N[C@@H](CC(=O)O)C(=O)N[C@@H](CC(N)=O)C(=O)N[C@@H](CC(=O)O)C(=O)N[C@@H](CCCCN)C(=O)N3)NC(=O)[C@H](C(C)C)NC(=O)[C@H](CC(C)C)NC(=O)[C@H](CC(N)=O)NC(=O)[C@@H]1CCCN1C(=O)[C@H](CCCNC(=N)N)NC2=O (H-DCLGFMRKCYPDNDKCCRPNLVCSRTHKWCKYVF-NH2; disulfide 2-17, 9-23, 16-30)",> 5
2,"CC[C@H](C)[C@@H]1NC(=O)[C@@H]2CSSC[C@@H]3NC(=O)[C@H](C(C)C)NC(=O)[C@H](CC(C)C)NC(=O)[C@H](CC(N)=O)NC(=O)[C@@H]4CCCN4C(=O)[C@H](CCCNC(=N)N)NC(=O)[C@H](CSSC[C@H](NC(=O)[C@@H](N)CC(=O)O)C(=O)N[C@@H](CC(C)C)C(=O)NCC(=O)N[C@@H](Cc4ccccc4)C(=O)N[C@@H](CCC(=O)O)C(=O)N[C@@H](CCCNC(=N)N)C(=O)N[C@@H](CCCCN)C(=O)N2)NC(=O)[C@H](CSSC[C@@H](C(=O)N[C@@H](CCCCN)C(=O)N[C@@H](Cc2ccc(O)cc2)C(=O)N[C@H](C(=O)N[C@@H](Cc2ccccc2)C(N)=O)C(C)C)NC(=O)[C@H](Cc2c[nH]c4ccccc24)NC(=O)[C@H](CCCCN)NC(=O)[C@H](Cc2cnc[nH]2)NC(=O)[C@H]([C@@H](C)O)NC(=O)[C@H](CCCNC(=N)N)NC(=O)[C@H](CO)NC3=O)NC(=O)[C@H](CCCCN)NC(=O)[C@H](CC(=O)O)NC(=O)[C@H](CC(N)=O)NC(=O)[C@H](CC(=O)O)NC(=O)[C@@H]2CCCN2C1=O (H-DCLGFERKCIPDNDKCCRPNLVCSRTHKWCKYVF-NH2; disulfide 2-17, 9-23, 16-30)",> 5
3,"CC[C@H](C)[C@@H]1NC(=O)[C@@H]2CSSC[C@@H]3NC(=O)[C@H](C(C)C)NC(=O)[C@H](CC(C)C)NC(=O)[C@H](CC(N)=O)NC(=O)[C@@H]4CCCN4C(=O)[C@H](CCCNC(=N)N)NC(=O)[C@H](CSSC[C@H](NC(=O)[C@@H](N)CC(=O)O)C(=O)N[C@@H](CC(C)C)C(=O)NCC(=O)N[C@@H](Cc4ccccc4)C(=O)N[C@@H](CCSC)C(=O)N[C@@H](CCCNC(=N)N)C(=O)N[C@@H](CCCCN)C(=O)N2)NC(=O)[C@H](CSSC[C@@H](C(=O)N[C@@H](CCCCN)C(=O)N[C@@H](Cc2ccc(O)cc2)C(=O)N[C@H](C(=O)N[C@@H](Cc2ccccc2)C(N)=O)C(C)C)NC(=O)[C@H](Cc2c[nH]c4ccccc24)NC(=O)[C@H](CCCCN)NC(=O)[C@H](Cc2c[nH]cn2)NC(=O)[C@H]([C@@H](C)O)NC(=O)[C@H](CCCNC(=N)N)NC(=O)[C@H](CO)NC3=O)NC(=O)[C@H](CCC(=O)O)NC(=O)[C@H](CC(=O)O)NC(=O)[C@H](CC(N)=O)NC(=O)[C@H](CC(=O)O)NC(=O)[C@@H]2CCCN2C1=O (H-DCLGFMRKCIPDNDECCRPNLVCSRTHKWCKYVF-NH2; disulfide 2-17, 9-23, 16-30)",> 5
4,"CSCC[C@@H]1NC(=O)[C@H](Cc2ccccc2)NC(=O)CNC(=O)[C@H](CC(C)C)NC(=O)[C@@H](NC(=O)[C@@H](N)CC(=O)O)CSSC[C@@H]2NC(=O)[C@@H]3CSSC[C@@H](C(=O)N[C@@H](CCCCN)C(=O)N[C@@H](Cc4ccc(O)cc4)C(=O)N[C@H](C(=O)N[C@@H](Cc4ccccc4)C(N)=O)C(C)C)NC(=O)[C@H](Cc4c[nH]c5ccccc45)NC(=O)[C@H](CCCCN)NC(=O)[C@H](Cc4cnc[nH]4)NC(=O)[C@H]([C@@H](C)O)NC(=O)[C@H](CCCNC(=N)N)NC(=O)[C@H](CO)NC(=O)[C@H](CSSC[C@H](NC(=O)[C@H](CCCCN)NC(=O)[C@H](CCCNC(=N)N)NC1=O)C(=O)N[C@@H]([C@@H](C)O)C(=O)N1CCC[C@H]1C(=O)N[C@@H](CC(=O)O)C(=O)N[C@@H](CC(N)=O)C(=O)N[C@@H](CC(=O)O)C(=O)N[C@@H](CCCCN)C(=O)N3)NC(=O)[C@H](C(C)C)NC(=O)[C@H](CC(C)C)NC(=O)[C@H](CC(N)=O)NC(=O)[C@@H]1CCCN1C(=O)[C@H](CCCNC(=N)N)NC2=O (H-DCLGFMRKCTPDNDKCCRPNLVCSRTHKWCKYVF-NH2; disulfide 2-17, 9-23, 16-30)",> 5
5,"CSCC[C@@H]1NC(=O)[C@H](Cc2ccccc2)NC(=O)CNC(=O)[C@H](CC(C)C)NC(=O)[C@@H](NC(=O)[C@@H](N)CC(=O)O)CSSC[C@@H]2NC(=O)[C@@H]3CSSC[C@@H](C(=O)N[C@@H](CCCCN)C(=O)N[C@@H](Cc4ccc(O)cc4)C(=O)N[C@H](C(=O)N[C@@H](Cc4ccccc4)C(N)=O)C(C)C)NC(=O)[C@H](Cc4c[nH]c5ccccc45)NC(=O)[C@H](CCCCN)NC(=O)[C@H](Cc4cnc[nH]4)NC(=O)[C@H]([C@@H](C)O)NC(=O)[C@H](CCCNC(=N)N)NC(=O)[C@H](CO)NC(=O)[C@H](CSSC[C@H](NC(=O)[C@H](CCCCN)NC(=O)[C@H](CCCNC(=N)N)NC1=O)C(=O)N[C@@H](Cc1ccccc1)C(=O)N1CCC[C@H]1C(=O)N[C@@H](CC(=O)O)C(=O)N[C@@H](CC(N)=O)C(=O)N[C@@H](CC(=O)O)C(=O)N[C@@H](CCCCN)C(=O)N3)NC(=O)[C@H](C(C)C)NC(=O)[C@H](CC(C)C)NC(=O)[C@H](CC(N)=O)NC(=O)[C@@H]1CCCN1C(=O)[C@H](CCCNC(=N)N)NC2=O (H-DCLGFMRKCFPDNDKCCRPNLVCSRTHKWCKYVF-NH2; disulfide 2-17, 9-23, 16-30)",> 5
6,CC[C@H](C)[C@@H]1NC(=O)[C@@H]2CSSC[C@@H]3NC(=O)[C@H](C(C)C)NC(=O)[C@H](CC(C)C)NC(=O)[C@H](CC(N)=O)NC(=O)[C@@H]4CCCN4C(=O)[C@H](CCCNC(=N)N)NC(=O)[C@H](CSSC[C@H](NC(=O)[C@@H](N)CC(=O)O)C(=O)N[C@@H](CC(C)C)C(=O)NCC(=O)N[C@@H](Cc4cccc5ccccc45)C(=O)N[C@@H](CCSC)C(=O)N[C@@H](CCCNC(=N)N)C(=O)N[C@@H](CCCCN)C(=O)N2)NC(=O)[C@H](CSSC[C@@H](C(=O)N[C@@H](CCCCN)C(=O)N[C@@H](Cc2ccc(O)cc2)C(=O)N[C@H](C(=O)N[C@@H](Cc2ccccc2)C(N)=O)C(C)C)NC(=O)[C@H](Cc2c[nH]c4ccccc24)NC(=O)[C@H](CCCCN)NC(=O)[C@H](Cc2c[nH]cn2)NC(=O)[C@H]([C@@H](C)O)NC(=O)[C@H](CCCNC(=N)N)NC(=O)[C@H](CO)NC3=O)NC(=O)[C@H](CCCCN)NC(=O)[C@H](CC(=O)O)NC(=O)[C@H](CC(N)=O)NC(=O)[C@H](CC(=O)O)NC(=O)[C@@H]2CCCN2C1=O,> 5
7,"CC[C@H](C)[C@@H]1NC(=O)[C@@H]2CSSC[C@@H]3NC(=O)[C@H](C(C)C)NC(=O)[C@H](CC(C)C)NC(=O)[C@H](CC(N)=O)NC(=O)[C@@H]4CCCN4C(=O)[C@H](CCCNC(=N)N)NC(=O)[C@H](CSSC[C@H](NC(=O)[C@@H](N)CC(=O)O)C(=O)N[C@@H](CC(C)C)C(=O)NCC(=O)N[C@@H](Cc4ccccc4)C(=O)N[C@@H](CCSC)C(=O)N[C@@H](CCCNC(=N)N)C(=O)N[C@@H](CCCCN)C(=O)N2)NC(=O)[C@H](CSSC[C@@H](C(=O)N[C@@H](CCCCN)C(=O)N[C@@H](Cc2ccc(O)cc2)C(=O)N[C@H](C(=O)N[C@@H](Cc2ccccc2)C(N)=O)C(C)C)NC(=O)[C@H](Cc2c[nH]c4ccccc24)NC(=O)[C@H](CCCCN)NC(=O)[C@H](Cc2cnc[nH]2)NC(=O)[C@H]([C@@H](C)O)NC(=O)[C@H](CCCNC(=N)N)NC(=O)[C@H](CO)NC3=O)NC(=O)[C@H](CCCCN)NC(=O)[C@H](CC(=O)O)NC(=O)[C@H](CC(N)=O)NC(=O)[C@H](CCCNC(=N)N)NC(=O)[C@@H]2CCCN2C1=O (H-DCLGFMRKCIPRNDKCCRPNLVCSRTHKWCKYVF-NH2; disulfide 2-17, 9-23, 16-30)",> 4.8
8,"CC[C@H](C)[C@@H]1NC(=O)[C@@H]2CSSC[C@@H]3NC(=O)[C@H](C(C)C)NC(=O)[C@H](CC(C)C)NC(=O)[C@H](CCCNC(=N)N)NC(=O)[C@@H]4CCCN4C(=O)[C@H](CCCNC(=N)N)NC(=O)[C@H](CSSC[C@H](NC(=O)[C@@H](N)CC(=O)O)C(=O)N[C@@H](CC(C)C)C(=O)NCC(=O)N[C@@H](Cc4ccccc4)C(=O)N[C@@H](CCSC)C(=O)N[C@@H](CCCNC(=N)N)C(=O)N[C@@H](CCCCN)C(=O)N2)NC(=O)[C@H](CSSC[C@@H](C(=O)N[C@@H](CCCCN)C(=O)N[C@@H](Cc2ccc(O)cc2)C(=O)N[C@H](C(=O)N[C@@H](Cc2ccccc2)C(N)=O)C(C)C)NC(=O)[C@H](Cc2c[nH]c4ccccc24)NC(=O)[C@H](CCCCN)NC(=O)[C@H](Cc2cnc[nH]2)NC(=O)[C@H]([C@@H](C)O)NC(=O)[C@H](CCCNC(=N)N)NC(=O)[C@H](CO)NC3=O)NC(=O)[C@H](CCCCN)NC(=O)[C@H](CC(=O)O)NC(=O)[C@H](CC(N)=O)NC(=O)[C@H](CC(=O)O)NC(=O)[C@@H]2CCCN2C1=O (H-DCLGFMRKCIPDNDKCCRPRLVCSRTHKWCKYVF-NH2; disulfide 2-17, 9-23, 16-30)",> 5
9,"CC[C@H](C)[C@@H]1NC(=O)[C@@H]2CSSC[C@@H]3NC(=O)[C@H](C(C)C)NC(=O)[C@H](CC(C)C)NC(=O)[C@H](CC(N)=O)NC(=O)[C@@H]4CCCN4C(=O)[C@H](CCCNC(=N)N)NC(=O)[C@H](CSSC[C@H](NC(=O)[C@@H](N)CC(=O)O)C(=O)N[C@@H](CC(C)C)C(=O)NCC(=O)N[C@@H](Cc4ccccc4)C(=O)N[C@@H](CCSC)C(=O)N[C@@H](CCCNC(=N)N)C(=O)N[C@@H](CCCCN)C(=O)N2)NC(=O)[C@H](CSSC[C@@H](C(=O)N[C@@H](CCCCN)C(=O)N[C@@H](CCCNC(=N)N)C(=O)N[C@H](C(=O)N[C@@H](Cc2ccccc2)C(N)=O)C(C)C)NC(=O)[C@H](Cc2c[nH]c4ccccc24)NC(=O)[C@H](CCCCN)NC(=O)[C@H](Cc2cnc[nH]2)NC(=O)[C@H]([C@@H](C)O)NC(=O)[C@H](CCCNC(=N)N)NC(=O)[C@H](CO)NC3=O)NC(=O)[C@H](CCCCN)NC(=O)[C@H](CC(=O)O)NC(=O)[C@H](CC(N)=O)NC(=O)[C@H](CC(=O)O)NC(=O)[C@@H]2CCCN2C1=O (H-DCLGFMRKCIPDNDKCCRPNLVCSRTHKWCKRVF-NH2; disulfide 2-17, 9-23, 16-30)",> 5
